In ChEMBL document CHEMBL4038284, “Synthesis of novel quinoline-based 4,5-dihydro-1H-pyrazoles as potential anticancer, antifungal, antibacterial and antiprotozoal agents” (Eur J Med Chem, 2017):
In brackets after ≈: the same amount, converted by molar mass. Activity calls are given as the source filed them. The rule behind the calls is not given here.

How the values were obtained:
LOX IMVI = assay: Growth inhibition of human LOXIMVI cells at 10 uM incubated for 48 hrs by sulforhodamine B assay; type: functional, cell-based
Procedure, shortened: (§1)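 NCI 60-line panel, single 10 μM dose. Cells were grown in RPMI-1640 with 5% FBS and 2 mM L-glutamine and pre-incubated 24 h before compound addition (DMSO stock). Exposure was 48 h at 37 °C, 5% CO2. Cells were fixed with cold TCA (10% final), stained with 0.4% SRB, bound dye dissolved in 10 mM Tris base, A515 read. Growth was taken relative to time-zero and untreated control plates.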

UACC-257 = assay: Growth inhibition of human UACC257 cells at 10 uM incubated for 48 hrs by sulforhodamine B assay; type: functional, cell-based
Procedure, shortened: (§2)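 NCI-60 single-dose screen at 10 µM for 48 h. Cells were grown in RPMI-1640 with 5% FBS and 2 mM L-glutamine and preincubated 24 h before compound. Time-zero plates were TCA-fixed at compound addition. After exposure, cells were TCA-fixed, stained with SRB and read at 515 nm. Percentage growth was calculated against time-zero and untreated-control absorbances.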

Klebsiella pneumoniae = assay: Antibacterial activity against ESBL positive Klebsiella pneumoniae ATCC 700603 after 24 hrs by resazurin dye based microdilution assay; type: functional; conditions: Klebsiella pneumoniae, 700603, 24 h
Procedure, shortened: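 MIC taken as the lowest concentration giving visible inhibition and/or by resazurin (1 mg/mL). Gentamicin was the control. Run in duplicate, repeated at least three times.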

SF-295 = assay: Growth inhibition of human SF295 cells at 10 uM incubated for 48 hrs by sulforhodamine B assay; type: functional, cell-based; procedure, shortened: as §1
Neisseria gonorrhoeae = assay: Antibacterial activity against beta lactamase positive Neisseria gonorrhoeae ATCC 31426 by oxidase test; type: functional
Procedure, shortened: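 Agar dilution MIC on GC agar with 1% isovitalex containing increasing compound concentrations. Plates inoculated with about 1×10^4 CFU (5 µL). MIC is the lowest concentration that inhibited growth, with growth confirmed by oxidase test. Run in duplicate, repeated at least three times.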

OVCAR-8 = assay: Growth inhibition of human OVCAR8 cells at 10 uM incubated for 48 hrs by sulforhodamine B assay; type: functional, cell-based; procedure, shortened: as §1
SNB-75 = assay: Growth inhibition of human SNB75 cells at 10 uM incubated for 48 hrs by sulforhodamine B assay; type: functional, cell-based; procedure, shortened: as §2
MDA-MB-468 = assay: Growth inhibition of human MDA-MB-468 cells at 10 uM incubated for 48 hrs by sulforhodamine B assay; type: functional, cell-based; procedure, shortened: as §1
M14 = assay: Growth inhibition of human M14 cells at 10 uM incubated for 48 hrs by sulforhodamine B assay; type: functional, cell-based; procedure, shortened: as §1
DU-145 = assay: Growth inhibition of human DU145 cells at 10 uM incubated for 48 hrs by sulforhodamine B assay; type: functional, cell-based
Procedure, shortened: (§3)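 NCI 60-cell-line screen at a single 10 µM dose. Cells in RPMI-1640 with 5% FBS and 2 mM L-glutamine, pre-incubated 24 h, then treated for 48 h at 37 °C. TCA fixation, sulforhodamine B staining, absorbance at 515 nm. Percentage growth calculated against time-zero and untreated controls.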

Malme-3M = assay: Growth inhibition of human MALME-3M cells at 10 uM incubated for 48 hrs by sulforhodamine B assay; type: functional, cell-based; procedure, shortened: as §1
Cryptococcus neoformans [1] = assay: Growth inhibition of Cryptococcus neoformans ATCC 32264 at 7.8 ug/ml incubated for 48 hrs under dark condition by broth microdilution method relative to control; type: functional; conditions: ATCC 32264, 48 h, read-out: GI
Procedure, shortened: (§4)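 CLSI M27-A3 broth microdilution in RPMI-1640, DMSO ≤1%. Inoculum 1-5 × 10^3 CFU/mL. Incubated 48 h at 30 °C, dark. % inhibition = 100 − (OD405 test − sterility control)/(OD405 growth control − sterility control), with growth and sterility control wells. Triplicate.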

HT-29 = assay: Growth inhibition of human HT-29 cells at 10 uM incubated for 48 hrs by sulforhodamine B assay; type: functional, cell-based; procedure, shortened: as §1
MCF7 = assay: Growth inhibition of human MCF7 cells at 10 uM incubated for 48 hrs by sulforhodamine B assay; type: functional, cell-based; procedure, shortened: as §1
UO-31 = assay: Growth inhibition of human UO31 cells at 10 uM incubated for 48 hrs by sulforhodamine B assay; type: functional, cell-based; procedure, shortened: as §2
Cryptococcus neoformans [2] = assay: Growth inhibition of Cryptococcus neoformans ATCC 32264 at 31.25 ug/ml incubated for 48 hrs under dark condition by broth microdilution method relative to control; type: functional; conditions: ATCC 32264, 48 h, read-out: GI; procedure, shortened: as §4
U-937 = assay: Cytotoxicity against human U937 cells after 72 hrs by MTT assay; type: cell-based; conditions: u-937, 72 h
Procedure, shortened: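 Exponentially growing U-937 at 1 × 10^5 cells/mL in RPMI-1640 with 10% FBS were exposed to 200, 50, 12.5 and 3.125 µg/mL for 72 h at 37 °C, 5% CO2. MTT for 3 h, stopped with isopropanol/SDS, formazan read at 570 nm, blank-corrected. LC50 by Probit from % viability against untreated cells. Triplicate, at least two independent experiments.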

Plasmodium falciparum = assay: Antiplasmodial activity against chloroquine-sensitive Plasmodium falciparum 3D7 assessed as reduction in parasitic LDH activity after 48 hrs by Malstat reagent based […] method; type: functional; conditions: 3D7, 48 h
Procedure, shortened: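 Unsynchronized P. falciparum 3D7 at 0.5% parasitemia and 1% hematocrit in RPMI with 3% Albumax II. Exposed to 100, 25, 6.25 and 1.56 µg/mL for 48 h at 37 °C under 90% N2/5% CO2/5% O2. After three freeze-thaw cycles, LDH measured with Malstat and NBT/PES, 1 h in the dark, read at 650 nm. IC50 by Probit; triplicate, ≥2 experiments.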

HCT-15 = assay: Growth inhibition of human HCT15 cells at 10 uM incubated for 48 hrs by sulforhodamine B assay; type: functional, cell-based; procedure, shortened: as §3
Candida albicans [3] = assay: Growth inhibition of Candida albicans ATCC 10231 at 125 ug/ml incubated for 48 hrs under dark condition by broth microdilution method relative to control; type: functional; conditions: ATCC 10231, 48 h, read-out: GI; procedure, shortened: as §4
ACHN = assay: Growth inhibition of human ACHN cells at 10 uM incubated for 48 hrs by sulforhodamine B assay; type: functional, cell-based; procedure, shortened: as §3
KM12 = assay: Growth inhibition of human KM12 cells at 10 uM incubated for 48 hrs by sulforhodamine B assay; type: functional, cell-based; procedure, shortened: as §1
U-251 = assay: Growth inhibition of human U251 cells at 10 uM incubated for 48 hrs by sulforhodamine B assay; type: functional, cell-based; procedure, shortened: as §2
HOP-62 = assay: Growth inhibition of human HOP62 cells at 10 uM incubated for 48 hrs by sulforhodamine B assay; type: functional, cell-based; procedure, shortened: as §3
TK-10 = assay: Growth inhibition of human TK10 cells at 10 uM incubated for 48 hrs by sulforhodamine B assay; type: functional, cell-based; procedure, shortened: as §2
Candida albicans [4] = assay: Growth inhibition of Candida albicans ATCC 10231 at 3.4 ug/ml incubated for 48 hrs under dark condition by broth microdilution method relative to control; type: functional; conditions: ATCC 10231, 48 h, read-out: GI
SW-620 = assay: Growth inhibition of human SW620 cells at 10 uM incubated for 48 hrs by sulforhodamine B assay; type: functional, cell-based; procedure, shortened: as §2
SN12C = assay: Growth inhibition of human SN12C cells at 10 uM incubated for 48 hrs by sulforhodamine B assay; type: functional, cell-based; procedure, shortened: as §2

Row | SMILES | growth inhibition (GI) (LOX IMVI) | growth inhibition (GI) (UACC-257) | MIC (Klebsiella pneumoniae) [µg/mL] | growth inhibition (GI) (SF-295) | MIC (Neisseria gonorrhoeae) [µg/mL] | growth inhibition (GI) (OVCAR-8) | growth inhibition (GI) (SNB-75) | growth inhibition (GI) (MDA-MB-468) | growth inhibition (GI) (M14) | growth inhibition (GI) (DU-145) | growth inhibition (GI) (Malme-3M) | inhibition of growth at 7.8 µg/mL (Cryptococcus neoformans [1]) [%] | growth inhibition (GI) (HT-29) | growth inhibition (GI) (MCF7) | growth inhibition (GI) (UO-31) | inhibition of growth at 31.25 µg/mL (Cryptococcus neoformans [2]) [%] | LC50 (U-937) [µg/mL] | EC50 (Plasmodium falciparum) [µg/mL] | inhibition of growth at 125 µg/mL (Candida albicans [3]) [%] | inhibition of growth at 3.4 µg/mL (Candida albicans [4]) [%] | other results
1 | COc1ccc(C2=NN(C=O)C(c3cccc(Nc4ccnc5cc(Cl)ccc45)c3)C2)cc1 (stereo not given) | Active | Active | > 1000 | Active | > 1000 | Active | Active | Active | Active | Active | Active | 13.4 | Active | Active | Active | 29.1 | 0.3 (≈ 0.657 µM) | 16.1 (≈ 35.3 µM) | 28 | 3.51 | growth inhibition (GI) (HCT-15): Active; growth inhibition (GI) (ACHN): Active; growth inhibition (GI) (KM12): Active; growth inhibition (GI) (U-251): Active; growth inhibition (GI) (HOP-62): Active; growth inhibition (GI) (TK-10): Active; growth inhibition (GI) (SW-620): Active; growth inhibition (GI) (SN12C): Active
2 | O=CN1N=C(c2ccc(Cl)cc2)CC1c1cccc(Nc2ccnc3cc(Cl)ccc23)c1 (stereo not given) | Active | Active | > 1000 | Active | > 1000 | Active | Active | Active | Active | Active | Active | 39.5 | Active | Active | Active | 55.7 | 0.6 (≈ 1.3 µM) | 24.7 (≈ 53.6 µM) | 35.7 | 9.81 | growth inhibition (GI) (HCT-15): Active; growth inhibition (GI) (ACHN): Active; growth inhibition (GI) (KM12): Active; growth inhibition (GI) (U-251): Active; growth inhibition (GI) (HOP-62): Active; growth inhibition (GI) (TK-10): Active; growth inhibition (GI) (SW-620): Active; growth inhibition (GI) (SN12C): Active
3 | COc1cc(C(=O)/C=C/c2cccc(Nc3ccnc4cc(Cl)ccc34)c2)cc(OC)c1OC | Active | Active | > 1000 | Active | > 1000 | Active | Active | Active | Active | Active | Active | 0 | Active | Active | Active | 3.63 | 0.9 (≈ 1.89 µM) | 14.1 (≈ 29.7 µM) | 10.7 | 1.24 | growth inhibition (GI) (HCT-15): Active; growth inhibition (GI) (ACHN): Active; growth inhibition (GI) (KM12): Active; growth inhibition (GI) (U-251): Active; growth inhibition (GI) (HOP-62): Active; growth inhibition (GI) (TK-10): Active; growth inhibition (GI) (SW-620): Active; growth inhibition (GI) (SN12C): Active
4 | O=Cc1cccc(Nc2ccnc3cc(Cl)ccc23)c1 |  |  | > 1000 |  | 500 (≈ 1770 µM) |  |  |  |  |  |  | 5.93 |  |  |  | 14.3 | 0.6 (≈ 2.12 µM) | 14.2 (≈ 50.1 µM) | 34.8 | 1.33 | 
5 | COc1ccc(C(=O)/C=C/c2cccc(Nc3ccnc4cc(Cl)ccc34)c2)cc1 | Active | Active | > 1000 | Active | > 1000 | Active | Active | Active | Active | Active | Active | 2.47 | Active | Active | Active | 7.31 | 8.1 (≈ 19.5 µM) | 10.5 (≈ 25.4 µM) | 46.8 | 5.88 | growth inhibition (GI) (HCT-15): Active; growth inhibition (GI) (ACHN): Active; growth inhibition (GI) (KM12): Active; growth inhibition (GI) (U-251): Active; growth inhibition (GI) (HOP-62): Active; growth inhibition (GI) (TK-10): Active; growth inhibition (GI) (SW-620): Active; growth inhibition (GI) (SN12C): Active
